M4 antag: CHRM4 antagonism in calcium assay; CHO-hM4 cells, ACh EC80, Fluo-8 calcium fluorescence; inhibition, % at 3 µM; 0.73% of 360,000 active;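 active = inhibition above its plate's cutoff, the mean inhibition of sample wells plus 3 SD, cut at about 27% in these data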;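 note: 0% = acetylcholine EC80 with DMSO and 100% = DMSO without agonist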
Target sequence (P08173 whole entry, looked up): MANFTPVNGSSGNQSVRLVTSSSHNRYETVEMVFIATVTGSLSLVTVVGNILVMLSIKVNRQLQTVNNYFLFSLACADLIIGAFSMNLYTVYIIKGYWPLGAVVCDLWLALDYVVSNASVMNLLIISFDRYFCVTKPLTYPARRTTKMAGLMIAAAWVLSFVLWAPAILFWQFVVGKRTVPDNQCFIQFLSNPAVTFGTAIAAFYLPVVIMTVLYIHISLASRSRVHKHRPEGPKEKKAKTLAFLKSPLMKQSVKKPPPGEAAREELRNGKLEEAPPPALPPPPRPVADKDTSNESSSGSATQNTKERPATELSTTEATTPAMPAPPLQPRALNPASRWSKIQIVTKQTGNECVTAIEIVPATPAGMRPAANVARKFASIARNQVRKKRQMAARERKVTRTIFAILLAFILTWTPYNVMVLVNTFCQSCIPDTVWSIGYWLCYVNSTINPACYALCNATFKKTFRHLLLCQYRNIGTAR
M4 ag: agonists of human muscarinic M4 receptor (CHRM4); P08173; CHO-K1 hM4/Gqi5, Fluo-8 calcium fluorescence; vehicle 0%, full acetylcholine response 100%; activation, % at 3 µM; 0.14% of 360,000 active; AID 624127;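 active = activation above the run mean over all test wells plus 3 SD, cut at about 32% in these data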;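 note: peak over basal fluorescence ratio per well then scaled between controls; 0% = DMSO wells and 100% = acetylcholine at EC100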
CHRM4 PAM: CHRM4 positive allosteric modulation; activation, % at 3 µM; P08173; 0.4% of 360,000 active; CHO-K1 hM4/Gqi5, Fluo-8 calcium fluorescence, ACh EC20; 0% = ACh EC20, 100% = maximal ACh;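 active = activation above its plate's cutoff, the mean activation of sample wells plus 3 SD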
M5 antag: CHRM5 antagonism in calcium assay; 0.59% of 360,000 active; inhibition, % at 3 µM; CHO-hM5 cells, Fluo-8 calcium fluorescence, ACh EC80; P08912;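 active = inhibition above a per-plate cutoff, the mean of that plate's test compounds plus 3 SD, cut at about 27% in these data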;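 note: 0% = acetylcholine EC80 with DMSO and 100% = DMSO without agonist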
M5 ag: CHRM5 agonism in calcium assay; P08912; CHO-K1 hM5 cells, Fluo-8 calcium fluorescence; 0% DMSO wells, 100% maximal acetylcholine response; activation, % at 3 µM; 0.19% of 360,000 active; AID 624037;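 active = activation above the run's mean over test compounds plus 3 SD, cut at about 23% in these data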;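 note: signal is peak over basal fluorescence ratio across the kinetic read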
CHRM5 PAM: CHRM5 positive allosteric modulation; P08912; CHO-K1 hM5, Fluo-8 calcium, ACh EC20 PAM; 0% = ACh EC20, 100% = ACh EC100; activation, % at 3 µM; 0.3% of 360,000 active; AID 624038;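 active = activation above the run cutoff, the mean activation of all test compounds plus 3 SD, cut at about 18% in these data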
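Assay system: CHO-K1 hM5 cells / Incubation: Fluo-8 loading 80 min at 37 °C plus 30 min room temperature / Technique: Fluo-8 calcium dye fluorescence, kinetic read / Repeats: single replicate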
* hit, by the source's call. Hits are enriched below; roughly 1.8% of the tested compounds scored in any of these assays.

SMILES | M4 antag | M4 ag | CHRM4 PAM | M5 antag | M5 ag | CHRM5 PAM
O=C(NCc1cccnc1)Nc1cccc([N+](=O)[O-])c1 | -3 | 1 | -1 | 28* | -5 | -11
CCCN(C)C1CN(Cc2cn(Cc3ccccc3)nn2)S(=O)(=O)C1 (stereo not drawn) | -17 | 0 | 21 | -17 | -1 | 4
CCOc1ccc(NS(=O)(=O)c2ccc(C(=O)N3CCCC(C)C3)cc2)cc1 (stereo not drawn) | 0 | 36* | -7 | 14 | 36* | -22
CCOC(=O)/C(C#N)=N/Nc1ccc(S(=O)(=O)N2CCc3ccccc32)cc1 | 10 | 16 | -13 | 27* | 4 | -14
c1ccc(-n2nnnc2Oc2ccc(-c3nnco3)cc2)cc1 | 9 | 1 | -2 | 79* | 84* | -25
O=C(CCl)NC(Cc1ccccc1)C(=O)OCC(=O)c1ccc(-c2ccccc2)cc1 (stereo not drawn) | 27* | 9 | -11 | 14 | -8 | -35
O=C(CNC(=O)OCc1ccccc1)OC(c1ccccc1)c1ccccc1 | -8 | -1 | -3 | 11 | -8 | -26
CC(=O)c1c(C)n(CC(=O)NCc2ccc3c(c2)OCO3)c2ccccc12 | 10 | 13 | -8 | 29* | 1 | -18
CC[C@]12c3[nH]c4ccccc4c3CCN1C(=O)C(CC(=O)NCc1cccc(C(F)(F)F)c1)C[C@@H]2C(=O)N1CCN(C(=O)c2ccco2)CC1 (stereo partly drawn) | -8 | -1 | 4 | 0 | -1 | -1
COc1ccc(CN2CCN(Cc3cccc(Oc4ccccc4)c3)CC2)c(OC)c1OC | 12 | 22 | -16 | 35* | 0 | -18
Cc1nn2c(nc1=O)SCC(c1ccccc1)=N2 | -17 | 1 | 3 | -19 | -1 | 28*
CC(NC(=O)CCNS(=O)(=O)c1ccccc1)c1ccccc1 (stereo not drawn) | 10 | 0 | 22* | 5 | -5 | -1
CC(=O)N1CCN(C(=O)c2cccc(S(=O)(=O)N3c4ccccc4CC3C)c2)CC1 (stereo not drawn) | 4 | 3 | 16* | 2 | 5 | 0
Cc1cn([C@H]2C[C@H](O)[C@@H](CCC(=O)NCCc3ccc4ccccc4c3)O2)c(=O)[nH]c1=O | 4 | 0 | -4 | 1 | 1 | -1
Cc1cc(C)cc(CC(=O)N2CCC2(C)C(=O)NS(=O)(=O)c2cccc(OC(F)F)c2)c1 (stereo not drawn) | -1 | 0 | 2 | 7 | 1 | 1
Cc1nc2ccc(C(=O)NCCCn3ccnc3)cn2c1N(C)CC1CCCCC1 | -9 | 1 | -6 | -6 | -2 | -1
COC(=O)c1ccc(CN2CCCC(C(=O)c3ccccc3OC)C2)cc1 (stereo not drawn) | 6 | 1 | -3 | -2 | 2 | 5
O=c1[nH]nc(Sc2ccccc2)c(=S)[nH]1 | -8 | 1 | -4 | 0 | 1 | -5
Cc1ccc(/C=N/NC(=O)NC2CCCCC2)o1 | 8 | 3 | -6 | 4 | -1 | -12
C=CC(=O)Nc1ccc(N(C)c2ccnc(Nc3ccc(N4CCN(C)CC4)cc3)n2)cc1 | 24 | 0 | -6 | 12 | -9 | -22
CCN(Cc1cc2ccccc2[nH]c1=O)C(=O)C1CCCCC1 | 3 | 3 | 0 | 4 | 2 | -1
S=C(NCc1ccc(Cl)cc1)Nc1ccc(Cl)cc1Cl | 9 | 9 | -11 | 15 | 0 | -17
CCNc1ccc2noc3c2c1C(=O)c1ccccc1-3 | 24 | 46* | -22 | 38* | 37* | -16
CC1CC(C)CN(C(=O)CNC(=O)c2ccc3ccccc3c2)C1 (stereo not drawn) | -1 | 8 | 6 | 6 | -1 | -8
CC1CN(CC(=O)Nc2nc(-c3ccc(Cl)cc3)cs2)CC(C)O1 (stereo not drawn) | -9 | 4 | -1 | -8 | 4 | 9
SMILES | M4 antag | M4 ag | CHRM4 PAM | M5 antag | M5 ag | CHRM5 PAM
COc1ccc(NC(=O)COC(=O)CC2CC3CCC2C3)c([N+](=O)[O-])c1 (stereo not drawn) | 1 | 0 | 21* | -6 | 1 | 2
CCN(CC)CCNC(=O)c1ccc(NC(=O)c2cccc(S(=O)(=O)N3CCc4ccccc43)c2)cc1 | 61* | 0 | -17 | 83* | -8 | -31
c1ccc(-c2ccc3ncccc3n2)cc1 | -19 | 0 | 16 | -12 | 1 | -3
CCOc1ccc(NC(=O)CN2C(=O)S/C(=C/c3cccn3C)C2=O)cc1 | 1 | 2 | -5 | 28* | -4 | -16
COc1cc(NS(=O)(=O)c2ccc(C)cc2)c2ncccc2c1 | 26 | 1 | 0 | 22 | -6 | -1
CN(C)c1cccc(NC(=O)c2cccc3c(-c4ccc(F)c(F)c4)coc23)c1 | -10 | 1 | 2 | -9 | 0 | -3
CCc1noc(C)c1C(=O)N1CCN(S(=O)(=O)c2ccc(Cl)s2)CC1 | -5 | 0 | 2 | 4 | -4 | -1
COc1ccc(C(=O)C2CCCN(Cc3cn(C)nc3-c3ccccc3)C2)cc1F (stereo not drawn) | 40* | 82* | -24 | 5 | -2 | -6
CCC1CCCCN1CCNS(=O)(=O)c1ccc2c(c1)oc(=O)n2C (stereo not drawn) | 29* | 0 | -14 | 0 | -1 | -1
Cc1ccc(NC(=O)Cn2nnc(C(=O)NCc3ccc4c(c3)OCO4)c2N)cc1 | 1 | 3 | 4 | -18 | 1 | 18*
O=C(O)c1cc([N+](=O)[O-])c(Sc2nc3ccccc3[nH]2)c([N+](=O)[O-])c1 | 10 | 1 | -2 | 5 | -2 | 3
N#CC1=C(N)Oc2cc(O)ccc2C1c1ccc(Br)s1 (stereo not drawn) | -10 | 14 | 0 | 9 | 29* | -21
O=C(NCc1ccc(Br)cc1)OC1CC2CC1[C@H]1CCCCN1C2=O (stereo partly drawn) | -13 | 5 | 7 | -5 | 2 | 1
O=C(C[n+]1cc(-c2ccccc2)n2c1CCC2)N1c2ccccc2Sc2ccccc21 | 64* | 0 | -19 | 52* | -10 | -19
COc1cccc(-c2cnc(C(O)c3ccc(OC)c(F)c3)[nH]2)c1 (stereo not drawn) | 6 | 5 | 11 | -10 | 2 | 1
Clc1ccc2c(c1)-c1[nH]ncc1CS2 | -3 | 0 | 3 | 1 | -1 | -1
Cc1ccc(-c2csc(N/N=C/c3ccco3)n2)cc1 | -1 | 0 | 9 | 9 | 4 | -7
CCn1nc(C)cc1-c1nnc(Sc2ncc([N+](=O)[O-])s2)n1C | 20 | 1 | 0 | 6 | -2 | 1
